Experimental data as given in PMC5632530 (Cell, 2017).
pIC50: −log10 of the molar value. Values belong to the molecule of their own block, whether it stands above or below them.

What was measured:
PTGR2 [1] = molecular target: T1, PTGR2 (Homo sapiens, UniProt Q8N8N7); type: cell-based; conditions: cells recombinantly expressing PTGR2
Procedure, shortened: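 HEK293T cells were co-transfected (PEI) with a UAS-luciferase reporter, GAL4-DBD or GAL4-DBD::PPARγ-LBD, and full-length PTGR2 as indicated. After 24 hr they were treated with DMSO, 15-keto-PGE2 (20 μM), test compounds, or rosiglitazone (2 μM) control. After 16 hr cells were lysed and luciferase activity was measured.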

PTGR2 [2] = molecular target: T1, PTGR2; assay: In vitro LCMS-based activity assay for PTGR2; type: biochemical
PTGR2 [3] = molecular target: T1, PTGR2; assay: cell-based
endogenous PTGR2 = endogenous PTGR2 (Homo sapiens, UniProt Q8N8N7); type: binding
Procedure, shortened: (§1)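 SILAC-labeled HEK293T cells were used: heavy cells received FFF probe plus competitor and light cells received probe plus DMSO, in serum-free medium for 30 min at 37°C, followed by 365 nm UV for 10 min. Lysates (1.5 mg/mL) were mixed 1:1, clicked to biotin-azide, streptavidin-enriched, trypsin-digested and analysed by LC-MS. Ratios were averaged from ≥2 biological replicates.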

ZADH2 = molecular target: T2, ZADH2 (Homo sapiens, UniProt Q8N4Q0); assay: MS-based competitive profiling with FFF 8: cross-reactivity with ZADH2; type: binding; conditions: competition of FFF 8 labeling
T2 sequence (Q8N4Q0 1-377): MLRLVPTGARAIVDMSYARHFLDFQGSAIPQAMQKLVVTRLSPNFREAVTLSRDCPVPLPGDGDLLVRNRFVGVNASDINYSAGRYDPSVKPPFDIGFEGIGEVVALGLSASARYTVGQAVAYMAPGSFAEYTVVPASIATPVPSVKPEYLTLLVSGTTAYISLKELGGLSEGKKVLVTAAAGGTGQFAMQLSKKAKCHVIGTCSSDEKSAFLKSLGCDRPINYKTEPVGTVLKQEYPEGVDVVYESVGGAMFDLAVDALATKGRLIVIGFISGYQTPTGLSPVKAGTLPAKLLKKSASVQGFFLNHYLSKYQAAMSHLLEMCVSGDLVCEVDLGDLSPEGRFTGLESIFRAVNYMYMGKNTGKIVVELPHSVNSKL
Procedure, shortened: as §1

PTGR2 [4] = molecular target: T1, PTGR2; type: binding
Procedure, shortened: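 HEK293T cells were transiently transfected with C-terminally FLAG-tagged human PTGR2 (pRK5, PEI). Cells at ~90% confluence were washed and treated in serum-free medium with probe plus competitor or DMSO for 30 min at 37°C, then irradiated at 365 nm for 10 min. Lysates (1 mg/mL) were clicked to TAMRA azide (25 μM) and fluorescence was read on gel. Curves: mean ± SD (n = 3 or 4), four-parameter fit.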

PPARγ = molecular target: T3, PPARγ (Homo sapiens, UniProt P37231); assay: PPARγ luciferase reporter assay, direct modulation of PPARγ; type: cell-based
T3 sequence (P37231 238-503 limits assumed): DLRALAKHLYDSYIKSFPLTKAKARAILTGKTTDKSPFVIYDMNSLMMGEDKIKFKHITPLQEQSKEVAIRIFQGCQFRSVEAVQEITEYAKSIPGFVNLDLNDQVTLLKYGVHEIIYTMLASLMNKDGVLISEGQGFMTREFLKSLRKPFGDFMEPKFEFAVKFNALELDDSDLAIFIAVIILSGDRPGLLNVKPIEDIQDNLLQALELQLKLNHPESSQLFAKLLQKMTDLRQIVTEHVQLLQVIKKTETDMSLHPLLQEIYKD

human PGRMC2 [5] = molecular target: T4, human PGRMC2 (Homo sapiens, UniProt O15173); type: binding; conditions: HEK293T cells
T4 sequence (O15173 1-223): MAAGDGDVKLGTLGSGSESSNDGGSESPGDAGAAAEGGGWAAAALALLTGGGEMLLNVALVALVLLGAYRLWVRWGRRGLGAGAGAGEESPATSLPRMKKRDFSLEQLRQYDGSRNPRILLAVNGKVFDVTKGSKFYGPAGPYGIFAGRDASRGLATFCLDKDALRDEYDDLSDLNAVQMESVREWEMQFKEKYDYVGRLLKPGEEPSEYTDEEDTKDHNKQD
Procedure, shortened: (§2)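 HEK293T cells were transfected with human PGRMC2 and lysed 48 hr later. Lysates (1 mg/mL) were incubated with probe and competitor or DMSO for 30 min at room temperature, UV-irradiated, clicked to TAMRA azide, and analysed by in-gel fluorescence. Blockade curves: mean ± SD (n = 3 or 4), four-parameter non-linear fit.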

non-adipocyte cell lines = assay: Lipid accumulation in non-adipocyte cell lines; type: cell-based
[6] = tested on: 3T3-L1 mouse preadipocytes; assay: Adipocyte phenotypic screen: lipid accumulation by Nile Red; type: cell-based; conditions: for adipogenic activity in adipogenesis-related assays, in words: compounds 10 μM, 3T3-L1; for effect of co-treatment on the pro-adipogenic effects of 25: 10 μM with 25 (10 μM), Nile Red staining or adipogenic gene expression
Procedure, shortened: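 3T3-L1 preadipocytes were induced two days post-confluence with dexamethasone (1 μM), IBMX (0.5 mM) and insulin (1 μg/ml), plus DMSO (0.1%), test compound (10 μM), test compound with probe, or rosiglitazone (2 μM). They were stained with Nile Red and Hoechst at day 7 of differentiation, imaged, and harvested for RNA. Mean ± SD, n = 3.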

PGRMC1 = PGRMC1 (Mus musculus, UniProt O55022); assay: Quantitative proteomic; type: binding; conditions: 10 μM
PGRMC2 = molecular target: T5, PGRMC2 (Mus musculus, UniProt Q80UU9); assay: Quantitative proteomic; type: binding
T5 sequence (Q80UU9 1-217): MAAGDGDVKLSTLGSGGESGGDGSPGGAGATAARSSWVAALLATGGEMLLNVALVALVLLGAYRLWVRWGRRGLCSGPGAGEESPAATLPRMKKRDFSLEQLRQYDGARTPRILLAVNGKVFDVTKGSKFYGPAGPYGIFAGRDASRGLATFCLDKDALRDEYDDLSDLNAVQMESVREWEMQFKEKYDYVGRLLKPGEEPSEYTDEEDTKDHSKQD

cathepsin B (CTSB) = cathepsin B (CTSB) (Homo sapiens, UniProt P07858); assay: Competition of FFF 9 labeling of the active-site proximal peptide of CTSB; type: binding
Procedure, shortened: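 Cells were treated with probe (200–250 μM) with or without competitor in serum-free DMEM, UV-crosslinked, and lysed. Probe-labeled proteins were clicked to light or heavy biotin-TEV-azide (100 μM final) with CuSO4, TBTA and TCEP. Samples were combined, streptavidin-enriched, trypsin-digested on bead and released by TEV cleavage (50 mM Tris pH 8, 0.5 mM EDTA, 1 mM DTT). Probe-modified peptides were quantified by LC-MS.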

human PGRMC2 [7] = molecular target: T4, human PGRMC2; assay: In vitro gel-based competition of FFF probe 25 labeling of PGRMC2; type: binding
Procedure, shortened: as §2

T1 sequence (Q8N8N7 whole entry, the tested form may be a part): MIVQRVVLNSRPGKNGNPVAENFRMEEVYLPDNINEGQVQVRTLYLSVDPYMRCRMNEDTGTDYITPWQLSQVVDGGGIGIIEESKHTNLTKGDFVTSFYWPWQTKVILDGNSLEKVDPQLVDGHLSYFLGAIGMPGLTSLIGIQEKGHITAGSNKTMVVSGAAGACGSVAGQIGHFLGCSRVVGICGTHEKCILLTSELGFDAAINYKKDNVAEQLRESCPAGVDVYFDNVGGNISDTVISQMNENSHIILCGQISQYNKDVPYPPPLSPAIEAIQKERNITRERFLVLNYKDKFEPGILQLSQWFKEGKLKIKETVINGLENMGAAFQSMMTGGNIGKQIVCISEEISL
Sequence of endogenous PTGR2 (Q8N8N7 whole entry): as the sequence (Q8N8N7 whole entry, the tested form may be a part) above
Sequence of PGRMC1 (O55022 whole entry): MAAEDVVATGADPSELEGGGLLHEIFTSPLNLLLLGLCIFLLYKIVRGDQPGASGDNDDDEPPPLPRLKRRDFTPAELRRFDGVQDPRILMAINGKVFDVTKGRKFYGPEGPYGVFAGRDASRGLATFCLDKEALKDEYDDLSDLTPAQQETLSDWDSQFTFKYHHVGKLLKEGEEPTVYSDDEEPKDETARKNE

rescue of 15-keto-PGE2-dependent PPARγ transcriptional activity (PTGR2 [1]): concentration-dependent rescue
increase in potency relative to 20, 15-keto-PGE2 reductase activity (PTGR2 [2]): > 20 fold
pIC50 (PTGR2 [3]): ~6.15
inhibition of FFF 8 labeling of endogenous PTGR2 (endogenous PTGR2; 5 μM, HEK293T cells): complete inhibition
proteome-wide selectivity in blocking FFF 8 labeling, in words (endogenous PTGR2; HEK293T cells): excellent selectivity
inhibition at 0.5 µM (endogenous PTGR2; read-out: inhibition of FFF 8 labeling of endogenous PTGR2): ~80%
cross-reactivity with ZADH2, sequence-related homolog of PTGR2 (ZADH2): did not cross-react
increase in potency relative to 20, competition of 8-labeling (PTGR2 [4]): > 20 fold
SMILES: COc1ccccc1N1CCN(C(=O)Cc2ccccc2)CC1 [Compound 22, 1-(4-(2-Methoxyphenyl)piperazin-1-yl)-2-phenylethan-1-one]
direct modulation of PPARγ (PPARγ): neither 22 nor 23 directly modulated PPARγ

SMILES: COc1ccccc1C1CCN(S(=O)(=O)Cc2ccccc2)CC1 [Compound 23, 1-(Benzylsulfonyl)-4-(2-methoxyphenyl)piperidine]
direct modulation of PPARγ (PPARγ): neither 22 nor 23 directly modulated PPARγ

labeling of recombinant human PGRMC2 by FFF probe (human PGRMC2 [5]): strongly labeled
enrichment of PGRMC1 by 25 over 26 (PGRMC1): not preferentially enriched
preferential enrichment of PGRMC2 by 25 over 26 (SILAC ratio) (PGRMC2; 10 μM each, 30 min): > 3 fold
SMILES: C#CCCC1(CCC(=O)N[C@@H](CC(C)C)C(=O)Nc2ccc3ccccc3c2)N=N1 [Compound 25, (S)-2-(3-(3-(but-3-yn-1-yl)-3H-diazirin-3-yl)propanamido)-4-methyl-N-(naphthalen-2-yl)pentanamide]
lipid accumulation in non-adipocyte cell lines (non-adipocyte cell lines): did not induce lipid accumulation
lipid accumulation, in words ([6]; Nile Red): one of the highest levels of lipid accumulation

SMILES: C#CCCC1(CCC(=O)N[C@@H](C)C(=O)Nc2cc(OC)c3ccccc3c2)N=N1 [Compound 26, (S)-3-(3-(but-3-yn-1-yl)-3H-diazirin-3-yl)-N-(1-((4-methoxynaphthalen-2-yl)amino)-1-oxopropan-2-yl)propanamide]
adipogenic activity in adipogenesis-related assays, in words [6]: much less adipogenic activity

competition of 25 (10 μM) enrichment of PGRMC2 (SILAC ratio) (PGRMC2; 10× competitor): > 3 fold
SMILES: CCCC(=O)N[C@@H](CC(C)C)C(=O)Nc1ccc2ccccc2c1 [Compound 27, (S)-2-butyramido-4-methyl-N-(naphthalen-2-yl)pentanamide]
blockade of 25 labeling of recombinant human PGRMC2 by competitor (human PGRMC2 [5]): blocked in a concentration-dependent manner
adipogenic activity in adipogenesis-related assays, in words [6]: active

SMILES: CCCC(=O)N[C@@H](C)C(=O)Nc1cc(OC)c2ccccc2c1 [Compound 28, (S)-N-(1-((4-methoxynaphthalen-2-yl)amino)-1-oxopropan-2-yl)butyramide]
adipogenic activity in adipogenesis-related assays, in words [6]: largely inactive

SMILES: CCCC(=O)N[C@@H](CC(C)C)C(=O)N[C@H]1CCCc2ccccc21 [Compound 29, (S)-2-butyramido-4-methyl-N-((S)-1,2,3,4-tetrahydronaphthalen-1-yl)pentanamide]
adipogenic activity in adipogenesis-related assays, in words [6]: inactive controls

SMILES: CCCC(=O)N[C@@H](CC(C)C)C(=O)NCCc1ccc2c(c1)OCO2 [Compound 30, (S)-N-(2-(benzo[d][1,3]dioxol-5-yl)ethyl)-2-butyramido-4-methylpentanamide]
adipogenic activity in adipogenesis-related assays, in words [6]: inactive controls

SMILES: CC(C)(C)OC(=O)CN(Cc1ccc(Cl)cc1)Cc1ccc([N+](=O)[O-])s1 [GSK4112, reference compound]
effect of co-treatment on the pro-adipogenic effects of 25 [6]: had no effect

SMILES: CCOC(=O)C1Cc2ccccc2CN1C(=O)c1ccc(SC)s1 (centres unmarked) [SR8278, reference compound]
effect of co-treatment on the pro-adipogenic effects of 25 [6]: blocked

blockade of probe 9 interaction with CTSB peptide (aa 315–332) (cathepsin B (CTSB)): blocked
SMILES: CC(NC(=O)[C@H](Cc1ccccc1)NC(=O)OCc1ccccc1)C(=O)CF (some centres unmarked) [Z-FA-FMK]

pIC50 (human PGRMC2 [7]): 6.89
SMILES: C=CC1=C(C)c2cc3[nH]c(cc4nc(cc5[nH]c(cc1n2)c(C)c5CCC(=O)O)C(CCC(=O)O)=C4C)c(C)c3C=C [protoporphyrn IX]
